pIC50: −log10 of the molar value.
How the values were obtained:
[1] = Cytotoxicity against human 1218L cells after 4 days by propidium iodide assay; type: functional, cell-based; settings: 96 h
How it was run: (§1)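 Monolayer cell proliferation assay across a panel of up to 36 human tumour lines covering 14 solid tumour types. Lines came either from patient tumours grown as subcutaneous xenografts in NMRI nu/nu mice or from culture collections (ATCC, NCI, DSMZ). Potency is given as IC50.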

[2] = Cytotoxicity against human BXF T24 cells after 4 days by propidium iodide assay; type: functional, cell-based; settings: T-24, 96 h; how it was run: as §1
[3] = Cytotoxicity against human 498NL cells after 4 days by propidium iodide assay; type: functional, cell-based; settings: 96 h; how it was run: as §1
SF-268 = assay: Cytotoxicity against human SF268 cells after 4 days by propidium iodide assay; type: functional, cell-based; settings: SF-268, 96 h; how it was run: as §1
HCT-116 = assay: Cytotoxicity against human HCT116 cells after 4 days by propidium iodide assay; type: functional, cell-based; settings: HCT-116, 96 h; how it was run: as §1
HT-29 = assay: Cytotoxicity against human HT-29 cells after 4 days by propidium iodide assay; type: functional, cell-based; settings: HT-29, 96 h; how it was run: as §1
[4] = Cytotoxicity against human GXF251L cells after 4 days by propidium iodide assay; type: functional, cell-based; settings: GXF 251L, 96 h; how it was run: as §1
[5] = Cytotoxicity against human 536L cells after 4 days by propidium iodide assay; type: functional, cell-based; settings: 96 h; how it was run: as §1
[6] = Cytotoxicity against human 1121L cells after 4 days by propidium iodide assay; type: functional, cell-based; settings: 96 h; how it was run: as §1
[7] = Cytotoxicity against human 289L cells after 4 days by propidium iodide assay; type: functional, cell-based; settings: 96 h; how it was run: as §1
[8] = Cytotoxicity against human 526L cells after 4 days by propidium iodide assay; type: functional, cell-based; settings: 96 h; how it was run: as §1
[9] = Cytotoxicity against human LXFL 529L cells after 4 days by propidium iodide assay; type: functional, cell-based; settings: 96 h; how it was run: as §1
[10] = Cytotoxicity against human 629L cells after 4 days by propidium iodide assay; type: functional, cell-based; settings: 96 h; how it was run: as §1
NCI-H460 = assay: Cytotoxicity against human H460 cells after 4 days by propidium iodide assay; type: functional, cell-based; settings: NCI-H460, 96 h; how it was run: as §1
[11] = Cytotoxicity against human MAXF 401NL cells after 4 days by propidium iodide assay; type: functional, cell-based; settings: 96 h; how it was run: as §1
MCF7 = assay: Cytotoxicity against human MCF7 cells after 4 days by propidium iodide assay; type: functional, cell-based; settings: MCF7, 96 h; how it was run: as §1
[12] = Cytotoxicity against human 276L cells after 4 days by propidium iodide assay; type: functional, cell-based; settings: 96 h; how it was run: as §1
[13] = Cytotoxicity against human 394NL cells after 4 days by propidium iodide assay; type: functional, cell-based; settings: 96 h; how it was run: as §1
[14] = Cytotoxicity against human MEXF 462NL cells after 4 days by propidium iodide assay; type: functional, cell-based; settings: 96 h; how it was run: as §1
[15] = Cytotoxicity against human 514L cells after 4 days by propidium iodide assay; type: functional, cell-based; settings: 96 h; how it was run: as §1
[16] = Cytotoxicity against human 520L cells after 4 days by propidium iodide assay; type: functional, cell-based; settings: 96 h, in the assay text read “MTT assay” for “propidium iodide assay”; how it was run: as §1
[17] = Cytotoxicity against human 1619L cells after 4 days by propidium iodide assay; type: functional, cell-based; settings: 96 h, in the assay text read “MTT assay” for “propidium iodide assay”; how it was run: as §1
[18] = Cytotoxicity against human 899L cells after 4 days by propidium iodide assay; type: functional, cell-based; settings: 96 h; how it was run: as §1
OVCAR-3 = assay: Cytotoxicity against human OVCAR-3 cells after 4 days by propidium iodide assay; type: functional, cell-based; settings: OVCAR-3, 96 h; how it was run: as §1
[19] = Cytotoxicity against human 1657L cells after 4 days by propidium iodide assay; type: functional, cell-based; settings: 96 h; how it was run: as §1
PANC-1 = assay: Cytotoxicity against human PANC1 cells after 4 days by propidium iodide assay; type: functional, cell-based; settings: PANC-1, 96 h; how it was run: as §1
CWR22R = assay: Cytotoxicity against human 22Rv1 cells after 4 days by propidium iodide assay; type: functional, cell-based; settings: 22Rv1, 96 h; how it was run: as §1
DU-145 = assay: Cytotoxicity against human DU145 cells after 4 days by propidium iodide assay; type: functional, cell-based; settings: DU-145, 96 h; how it was run: as §1
LNCaP = assay: Cytotoxicity against human LNCAP cells after 4 days by propidium iodide assay; type: functional, cell-based; settings: 96 h; how it was run: as §1
[20] = Cytotoxicity against human PC3M cells after 4 days by propidium iodide assay; type: functional, cell-based; settings: PC-3M, 96 h; how it was run: as §1
[21] = Cytotoxicity against human 1752L cells after 4 days by propidium iodide assay; type: functional, cell-based; settings: 96 h; how it was run: as §1
[22] = Cytotoxicity against human 1781L cells after 4 days by propidium iodide assay; type: functional, cell-based; settings: 96 h; how it was run: as §1
[23] = Cytotoxicity against human 393NL cells after 4 days by propidium iodide assay; type: functional, cell-based; settings: 96 h; how it was run: as §1
[24] = Cytotoxicity against human RXF 486L cells after 4 days by propidium iodide assay; type: functional, cell-based; settings: 96 h; how it was run: as §1
[25] = Cytotoxicity against human RXF 944L cells after 4 days by propidium iodide assay; type: functional, cell-based; settings: 96 h; how it was run: as §1
[26] = Cytotoxicity against human UXF 1138L cells after 4 days by propidium iodide assay; type: functional, cell-based; settings: 96 h; how it was run: as §1
[27] = Cytotoxicity against human 1218 cells after 7 to 20 days by clonogenic assay; type: functional, cell-based
How it was run: (§2)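 Colony formation assay for clonogenicity. Cell suspensions were prepared from patient-derived human tumour xenografts, kept by serial subcutaneous passage in NMRI nu/nu mice. Cells were embedded and incubated in culture medium containing soft agar. Potency is given as IC50.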

[28] = Cytotoxicity against human 243 cells after 7 to 20 days by clonogenic assay; type: functional, cell-based; how it was run: as §2
[29] = Cytotoxicity against human 575 cells after 7 to 20 days by clonogenic assay; type: functional, cell-based; how it was run: as §2
[30] = Cytotoxicity against human LXFA 526 cells after 7 to 20 days by clonogenic assay; type: functional, cell-based; how it was run: as §2
[31] = Cytotoxicity against human LXFA 629L cells after 7 to 20 days by clonogenic assay; type: functional, cell-based; how it was run: as §2
[32] = Cytotoxicity against human 1322 cells after 7 to 20 days by clonogenic assay; type: functional, cell-based; how it was run: as §2
[33] = Cytotoxicity against human 401 cells after 7 to 20 days by clonogenic assay; type: functional, cell-based; how it was run: as §2
[34] = Cytotoxicity against human 276 cells after 7 to 20 days by clonogenic assay; type: functional, cell-based; how it was run: as §2
[35] = Cytotoxicity against human 514 cells after 7 to 20 days by clonogenic assay; type: functional, cell-based; how it was run: as §2
[36] = Cytotoxicity against human 899 cells after 7 to 20 days by clonogenic assay; type: functional, cell-based; how it was run: as §2
[37] = Cytotoxicity against human RXF631 cells after 7 to 20 days by clonogenic assay; type: functional, cell-based; settings: RXF 631; how it was run: as §2
[38] = Cytotoxicity against human NSB005 cells after 7 to 20 days by clonogenic assay; type: functional, cell-based
How it was run: (§3)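 Colony formation assay on hematopoietic stem cells from cord blood, used as nonmalignant tissue. Cells were embedded and incubated in culture medium containing methyl cellulose. Potency is given as IC50.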

[39] = Cytotoxicity against human NSB008 cells after 7 to 20 days by clonogenic assay; type: functional, cell-based; how it was run: as §3
Bacillus subtilis = assay: Antibacterial activity against Bacillus subtilis at […] by agar diffusion test; type: functional
Escherichia coli = assay: Antibacterial activity against Escherichia coli at […] by agar diffusion test; type: functional
Staphylococcus aureus = assay: Antibacterial activity against Staphylococcus aureus at […] by agar diffusion test; type: functional
[40] = tested on: Streptomyces viridochromogenes; assay: Antibacterial activity against Streptomyces viridochromogenes at […] by agar diffusion test; type: functional
Candida albicans = assay: Antifungal activity against Candida albicans at […] by agar diffusion test; type: functional
Rhizomucor miehei = assay: Antifungal activity against Mucor miehei at […] by agar diffusion test; type: functional
Chlorella vulgaris = assay: Antialgal activity against Chlorella vulgaris at […] by agar diffusion test; type: functional
Chlorella sorokiniana = assay: Antialgal activity against Chlorella sorokiniana at […] by agar diffusion test; type: functional
Desmodesmus subspicatus = assay: Antialgal activity against Scenedesmus subspicatus at […] by agar diffusion test; type: functional
[41] = in the assay text read “MTT assay” for “propidium iodide assay”

CNC1=CC(=O)c2cc(C)ncc2C1=O
pIC50 [1]: 4.99
pIC50 [2]: 6.21
pIC50 [3]: 5.28
pIC50 (SF-268): 5.74
pIC50 (HCT-116): 5.44
pIC50 (HT-29): 5.70
pIC50 [4]: 5.44
pIC50 [5]: 6.42
pIC50 [6]: 5.18
pIC50 [7]: 5.52
pIC50 [8]: 4.97
pIC50 [9]: 5.31
pIC50 [10]: 5.93
pIC50 (NCI-H460): 5.41
pIC50 [11]: 4.76
pIC50 (MCF7): 5.95
pIC50 [12]: 6.46
pIC50 [13]: 5.24
pIC50 [14]: 4.72
pIC50 [15]: 5.69
pIC50 [16]: 6.62
pIC50 [17]: 5.40
pIC50 [18, 41]: 5.18
pIC50 (OVCAR-3; [41]): 5.12
pIC50 [19, 41]: 5.31
pIC50 (PANC-1): 5.42
pIC50 (CWR22R): 5.33
pIC50 (DU-145): 6.47
pIC50 (LNCaP): 5.20
pIC50 [20]: 5.22
pIC50 [21]: 5.22
pIC50 [22]: 5.00
pIC50 [23]: 5.38
pIC50 [24]: 4.30
pIC50 [25]: 5.27
pIC50 [26, 41]: 5.65
pIC50 [27]: 5.36
pIC50 [28]: 4.99
pIC50 [29]: 5.08
pIC50 [30]: 5.37
pIC50 [31]: 5.79
pIC50 [32]: 5.08
pIC50 [33]: 5.41
pIC50 [34]: 6.48
pIC50 [35]: 7.30
pIC50 [36]: 5.27
pIC50 [37]: 5.11
pIC50 [38]: 5.34
pIC50 [39]: 5.34

CNC1=C(Cl)C(=O)c2cc(C)ncc2C1=O
pIC50 [1]: 5.86
pIC50 [3]: 5.87
pIC50 [4]: 5.76
pIC50 [7]: 5.22
pIC50 [9]: 5.81
pIC50 [10]: 5.91
pIC50 [11]: 5.45
pIC50 [12]: 6.44
pIC50 [14]: 5.25
pIC50 [18]: 4.86
pIC50 (OVCAR-3): 5.70
pIC50 [19]: 5.74
pIC50 (CWR22R): 5.25
pIC50 [20]: 5.49
pIC50 [21]: 5.28
pIC50 [23]: 5.80
pIC50 [24]: 4.75
pIC50 [26]: 5.77

O=S(=O)(O)O.Oc1cccc2cccnc12 [QUINOSOL]
diameter of the inhibition zone (DIZ) (Bacillus subtilis): 15 mm
diameter of the inhibition zone (DIZ) (Escherichia coli): 15 mm
diameter of the inhibition zone (DIZ) (Staphylococcus aureus): 20 mm
diameter of the inhibition zone (DIZ) [40]: 0 mm
diameter of the inhibition zone (DIZ) (Candida albicans): 11 mm
diameter of the inhibition zone (DIZ) (Rhizomucor miehei): 30 mm
diameter of the inhibition zone (DIZ) (Chlorella vulgaris): 25 mm
diameter of the inhibition zone (DIZ) (Chlorella sorokiniana): 28 mm
diameter of the inhibition zone (DIZ) (Desmodesmus subspicatus): 27 mm

— ChEMBL document CHEMBL1153746, “Mansouramycins A-D, cytotoxic isoquinolinequinones from a marine streptomycete” (J Nat Prod, 2009)
